“Also recorded” adds a separate entry of the source.
Columns and labels:
CTCL cells = assay: Cell killing of CTCL cells; format: cell-based; settings: Homo sapiens, read-out: IC50 for cell killing on the CTCL cells
Summary of the method: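 Hut78, HH and H9 CTCL cell lines were exposed to varying concentrations of test compound for 72 hours. Viability was read by CellTiterGlo and normalized to DMSO control. IC50 was derived from dose-response data. There were three independent experiments, each averaged from triplicates.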

p38γ = target: T1, p38γ (Homo sapiens, UniProt P53778); assay: ADP-Glo in vitro kinase assay; format: biochemical; settings: for inhibition of p38γ kinase activity (in words): cell-free ADP-Glo, 1 μmol/L and 10 μmol/L, Figure 5c
T1 sequence (P53778 1-367): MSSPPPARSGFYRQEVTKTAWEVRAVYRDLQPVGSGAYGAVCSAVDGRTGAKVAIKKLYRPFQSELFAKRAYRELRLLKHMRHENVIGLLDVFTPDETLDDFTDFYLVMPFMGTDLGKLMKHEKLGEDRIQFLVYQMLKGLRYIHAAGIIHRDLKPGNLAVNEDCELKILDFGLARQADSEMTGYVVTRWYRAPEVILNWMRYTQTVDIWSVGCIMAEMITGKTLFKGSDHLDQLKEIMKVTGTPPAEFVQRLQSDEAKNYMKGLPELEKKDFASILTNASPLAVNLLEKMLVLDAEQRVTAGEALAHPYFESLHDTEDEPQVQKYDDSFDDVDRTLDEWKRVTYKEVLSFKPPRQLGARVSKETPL

Hut78 cells = format: cell-based, human; settings: for reduction of Hut78 cell viability (in words): Figure 5a

Row | SMILES | IC50 (CTCL cells) [µM] | IC50 (p38γ) [µM] | influence on viability of Hut78 cells (in words) (Hut78 cells; up to approximately 10 μmol/L, 72 hours) | inhibition of p38γ kinase activity (in words) (p38γ) | reduction of Hut78 cell viability (in words) (Hut78 cells)
1 | Cc1ccc(=O)n(-c2ccccc2)c1 [pirfenidone] | > 125 | > 125 | – | – | –
2 | Cc1nc(NC(=O)N2CCC[C@H]2C(N)=O)sc1-c1csc(C(C)(C)C)n1 [A66] | – | – | no influence on the viability of Hut78 cells; also recorded: does not affect cell viability | no inhibitory kinase activities against p38γ; also recorded: does not inhibit in vitro activity of p38γ | –
3 | CS(=O)(=O)N1CCN(Cc2cc3nc(-c4cccc5[nH]ncc45)nc(N4CCOCC4)c3s2)CC1 [GDC0941] | – | – | – | no inhibitory kinase activities against p38γ | only modest reduction of cell viability
4 | Cn1c(=O)n(-c2ccc(C(C)(C)C#N)cc2)c2c3cc(-c4cnc5ccccc5c4)ccc3ncc21 [BEZ235] | – | – | – | no inhibitory kinase activities against p38γ | only modest reduction of cell viability

From publication PMC7269016 (The Journal of investigative dermatology, 2018)
